ChEMBL document CHEMBL1135862, “Bioactive 4-substituted-6-methyl-2-pyrones with promising cytotoxicity against A2780 and K562 cell lines” (Bioorg Med Chem Lett, 2002)

Key:
[1] = system: A2780; assay: Inhibitory concentration in vitro for cytotoxic activity against A 2780 human ovarian carcinoma cells; type: functional, cell-based
How it was run: (§1)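 MTT assay in 96-well plates, seeding 400–1000 cells/well. Cells recover 24 h, then drug in medium is added, three wells per dose. Incubate 5 days at 37 °C in 5% CO₂. Add MTT (3 mg/mL) for 3 h, dissolve formazan in DMSO, read at 540 nm minus 620 nm. Percent growth inhibition per dose comes from duplicate experiments, reported as mean and SD; IC50 is derived from these.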

[2] = system: Bacillus subtilis; assay: Antimicrobial activity against Bacillus subtilis after 96 hr incubation; type: functional; parameters: concentration or dose not given beside the values
How it was run: (§2)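 Agar diffusion on cellulose disks loaded with 200 µg compound each. Bacteria read after 96 h, yeasts after 48 h. Activity is recorded as the radius in mm, or percent, of the inhibition zone. Squalestatin S1 (200 µg/disk) served as control in the yeast assay.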

[3] = system: Candida albicans; assay: Anti fungal activity against Candida albicans after 48 hr incubation; type: functional; parameters: concentration or dose not given beside the values; how it was run: as §2
[4] = system: Candida albicans; assay: Antimicrobial activity against Candida albicans after 48 hr incubation; type: functional; how it was run: as §2
[5] = system: Escherichia coli; assay: Antimicrobial activity against Escherichia coli after 96h incubation; type: functional; how it was run: as §2
[6] = system: Escherichia coli; assay: Antimicrobial activity against the Escherichia coli after 96 hr incubation; type: functional; parameters: concentration or dose not given beside the values; how it was run: as §2
[7] = system: K562; assay: Inhibitory concentration in vitro for cytotoxic activity against K 562 human chronic myelogenous leukemia cells; type: functional, cell-based; how it was run: as §1
[8] = system: Schizosaccharomyces pombe; assay: The compound was evaluated for antimicrobial activity against Schizosaccharomyces pombe after 48 hr incubation; type: functional; how it was run: as §2
[9] = system: Schizosaccharomyces pombe; assay: (§3) Antimicrobial activity against Schizosaccharomyces pombe after 48 hr incubation; type: functional; how it was run: as §2
[10] = system: Saccharomyces cerevisiae; assay: Antimicrobial activity against Saccharomyces cerevisiae after 48 hr incubation; type: functional; how it was run: as §2
[11] = system: Staphylococcus aureus; assay: The compound was evaluated for anti microbial activity against Staphylococcus aureus after 96 hr incubation; type: functional; parameters: concentration or dose not given beside the values; how it was run: as §2
[12] = system: Staphylococcus aureus; assay: Antimicrobial activity against Staphylococcus aureus after 96h incubation; type: functional; how it was run: as §2
[13] = system: Saccharomyces cerevisiae; assay: Compound was evaluated for anti fungal activity against Saccharomyces cerevisiae after 48 hr incubation; type: functional; how it was run: as §2
[14] = system: Bacillus subtilis; assay: Antimicrobial activity against Bacillus subtilis after 96h incubation; type: functional; how it was run: as §2
[15] = system: Schizosaccharomyces pombe; assay: as §3; type: functional; parameters: concentration or dose not given beside the values; how it was run: as §2

Row | Compound | IC50 [1] | Inhibition [2] | Inhibition [3] | Inhibition [4] | Inhibition [5] | Inhibition [6] | IC50 [7] | Inhibition [8] | Inhibition [9] | Inhibition [10] | Inhibition [11] | Inhibition [12] | Inhibition [13] | Inhibition [14] | Inhibition [15]
1 | CCCCCCCc1cc(C)oc(=O)c1 | 41.8 µM | 18.2% | 18.2% | 16 mm | 17 mm | 19.3% | 28.7 µM | 34.1% | 30 mm | 5 mm | 15.9% | 14 mm | 5.7% | 16 mm | 
2 | Cc1cc(C#CCOC2CCCCO2)cc(=O)o1 (centres undefined) | 2.1 µM | 22.7% | 14.8% | 13 mm | 17 mm | 19.3% | 4 µM |  | 18 mm | 0 mm | 34.1% | 30 mm |  | 20 mm | 20.5%
3 | C#Cc1cc(C)oc(=O)c1 | 3.1 µM | 19.3% | 40.9% | 36 mm | 16 mm | 18.2% | 2 µM |  | 40 mm | 40 mm | 34.1% | 30 mm | 45.4% | 17 mm | 45.5%
4 | CCCCCC/C=C/c1cc(C)oc(=O)c1 | > 50 µM | 20.5% | 22.7% | 20 mm | 20 mm | 22.7% | > 50 µM |  | 29 mm | 0 mm | 20.5% | 18 mm |  | 18 mm | 32.9%
5 | CCCC#Cc1cc(C)oc(=O)c1 | 4.8 µM | 20.5% | 12.5% | 11 mm | 22 mm | 25% | 17.8 µM |  | 29 mm | 0 mm | 23.9% | 21 mm |  | 18 mm | 32.9%
6 | CCCCC/C=C/c1cc(C)oc(=O)c1 | > 50 µM | 20.5% | 23.9% | 21 mm | 18 mm | 20.5% | > 50 µM |  | 34 mm | 0 mm | 19.3% | 17 mm |  | 18 mm | 38.6%
7 | CCc1cc(C)oc(=O)c1 | > 50 µM |  |  | 0 mm | 21 mm | 23.8% | > 50 µM | 0 radii mm-1 |  | 0 mm |  | 0 mm |  | 0 mm | 
